Laboratory results reported in ChEMBL document CHEMBL1240368, “Chloroquine modulates HIV-1-induced plasmacytoid dendritic cell alpha interferon: implication for T-cell activation” (Antimicrob Agents Chemother, 2010).
Calls of active or inactive are those of the source. No cut-off for these calls is given here.

Legend:
[1] = biological target: T1, Toll-like receptor 9 (Homo sapiens) (UniProt Q9NR96); experiment: Inhibition of TLR9-mediated upregulation of PDL1 expression in CpGA-stimulated human PBMC at 100 uM after 20 hrs by flow cytometry
T1 sequence (whole entry): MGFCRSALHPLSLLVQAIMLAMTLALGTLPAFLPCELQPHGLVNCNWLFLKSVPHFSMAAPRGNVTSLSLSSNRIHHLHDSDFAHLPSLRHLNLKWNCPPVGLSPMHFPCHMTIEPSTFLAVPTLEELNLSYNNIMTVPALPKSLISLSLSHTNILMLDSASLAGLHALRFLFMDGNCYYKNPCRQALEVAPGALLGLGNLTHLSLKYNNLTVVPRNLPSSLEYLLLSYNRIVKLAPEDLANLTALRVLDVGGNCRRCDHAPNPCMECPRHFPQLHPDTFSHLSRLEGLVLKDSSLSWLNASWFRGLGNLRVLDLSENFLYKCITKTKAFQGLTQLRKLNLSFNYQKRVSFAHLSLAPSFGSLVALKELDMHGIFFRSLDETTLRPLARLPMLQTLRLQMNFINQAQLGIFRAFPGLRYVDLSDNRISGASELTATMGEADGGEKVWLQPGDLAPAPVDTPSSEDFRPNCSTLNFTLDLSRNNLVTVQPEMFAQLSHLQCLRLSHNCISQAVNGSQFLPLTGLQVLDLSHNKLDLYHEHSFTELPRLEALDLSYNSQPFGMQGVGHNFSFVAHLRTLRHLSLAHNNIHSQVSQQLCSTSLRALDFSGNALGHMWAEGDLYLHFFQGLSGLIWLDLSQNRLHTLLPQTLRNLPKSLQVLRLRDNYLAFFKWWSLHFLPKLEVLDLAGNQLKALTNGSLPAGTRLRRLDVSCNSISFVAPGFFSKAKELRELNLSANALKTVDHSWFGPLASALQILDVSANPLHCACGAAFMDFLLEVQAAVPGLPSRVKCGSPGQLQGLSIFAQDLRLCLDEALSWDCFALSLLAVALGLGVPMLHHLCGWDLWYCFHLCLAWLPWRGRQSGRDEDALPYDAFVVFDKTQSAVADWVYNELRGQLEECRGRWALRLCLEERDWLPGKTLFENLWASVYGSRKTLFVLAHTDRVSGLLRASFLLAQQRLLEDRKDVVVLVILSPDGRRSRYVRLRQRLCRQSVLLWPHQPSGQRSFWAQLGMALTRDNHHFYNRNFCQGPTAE
Outline: (§1)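 Human PBMC (1 × 10^6 cells/well) preincubated 1 h with 100 μM chloroquine or medium, then cultured 20 h at 37°C with AT-2 HIV-1 (500 ng/ml p24), 3M-011 (3.0 μM) or CpG A (4 μg/ml); PDL-1 on pDC read as MFI by flow cytometry.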

[2] = biological target: T2, Toll-like receptor (TLR7/TLR9) (Homo sapiens) (UniProt Q9NR96+Q9NYK1); experiment: Inhibition of TLR7/TLR9-mediated indoleamine 2,3-dioxygenase activation in aldrithiol-2-treated HIV1 Ada-stimulated human PBMC assessed as decrease in kynurenine to tryptophan level at 100 uM after 20 hrs by fluorometric assay; format: protein assay
Outline: (§2)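 PBMC (1 × 10^6/well) ± 100 μM chloroquine (1 h preincubation), stimulated 20 h with AT-2 HIV-1, 3M-011 or CpG A. Kynurenine in supernatant: 30% TCA, 50°C, 30 min, then Ehrlich's reagent, absorbance 490 nm. Tryptophan: 20% TCA, then TCA/formaldehyde/FeCl3 at 90°C for 2 h, fluorescence ex 360/em 460 nm. Duplicates, standard curves; reported as kynurenine/tryptophan ratio.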

[3] = biological target: T3, TLR7 and TLR8 (Homo sapiens) (UniProt Q9NYK1+Q9NR97); experiment: Inhibition of TLR7/TLR8-mediated IFN-alpha production in 3M-011-stimulated human PBMC at 100 uM after 20 hrs by ELISA
[4] = biological target: T2, Toll-like receptor (TLR7/TLR9) (Homo sapiens); experiment: Inhibition of TLR7/TLR9-mediated upregulation of PDL1 expression in aldrithiol-2-treated HIV1 MN-stimulated human PBMC at 100 uM after 20 hrs by flow cytometry; outline: as §1
[5] = biological target: T2, Toll-like receptor (TLR7/TLR9) (Homo sapiens); experiment: Inhibition of TLR7/TLR9-mediated upregulation of PDL1 expression in aldrithiol-2-treated HIV1 Ada-stimulated human PBMC at 100 uM after 20 hrs by flow cytometry; outline: as §1
[6] = biological target: T3, TLR7 and TLR8 (Homo sapiens); experiment: Inhibition of TLR7/TLR8-mediated upregulation of PDL1 expression in 3M-011-stimulated human PBMC at 100 uM after 20 hrs by flow cytometry; outline: as §1
[7] = biological target: T4, Toll-like receptor 7 (Homo sapiens) (UniProt Q9NYK1); experiment: Inhibition of TLR7-mediated IFN-alpha production in aldrithiol-2-treated HIV1 MN-stimulated human PBMC at 100 uM after 20 hrs by ELISA
T4 sequence (whole entry): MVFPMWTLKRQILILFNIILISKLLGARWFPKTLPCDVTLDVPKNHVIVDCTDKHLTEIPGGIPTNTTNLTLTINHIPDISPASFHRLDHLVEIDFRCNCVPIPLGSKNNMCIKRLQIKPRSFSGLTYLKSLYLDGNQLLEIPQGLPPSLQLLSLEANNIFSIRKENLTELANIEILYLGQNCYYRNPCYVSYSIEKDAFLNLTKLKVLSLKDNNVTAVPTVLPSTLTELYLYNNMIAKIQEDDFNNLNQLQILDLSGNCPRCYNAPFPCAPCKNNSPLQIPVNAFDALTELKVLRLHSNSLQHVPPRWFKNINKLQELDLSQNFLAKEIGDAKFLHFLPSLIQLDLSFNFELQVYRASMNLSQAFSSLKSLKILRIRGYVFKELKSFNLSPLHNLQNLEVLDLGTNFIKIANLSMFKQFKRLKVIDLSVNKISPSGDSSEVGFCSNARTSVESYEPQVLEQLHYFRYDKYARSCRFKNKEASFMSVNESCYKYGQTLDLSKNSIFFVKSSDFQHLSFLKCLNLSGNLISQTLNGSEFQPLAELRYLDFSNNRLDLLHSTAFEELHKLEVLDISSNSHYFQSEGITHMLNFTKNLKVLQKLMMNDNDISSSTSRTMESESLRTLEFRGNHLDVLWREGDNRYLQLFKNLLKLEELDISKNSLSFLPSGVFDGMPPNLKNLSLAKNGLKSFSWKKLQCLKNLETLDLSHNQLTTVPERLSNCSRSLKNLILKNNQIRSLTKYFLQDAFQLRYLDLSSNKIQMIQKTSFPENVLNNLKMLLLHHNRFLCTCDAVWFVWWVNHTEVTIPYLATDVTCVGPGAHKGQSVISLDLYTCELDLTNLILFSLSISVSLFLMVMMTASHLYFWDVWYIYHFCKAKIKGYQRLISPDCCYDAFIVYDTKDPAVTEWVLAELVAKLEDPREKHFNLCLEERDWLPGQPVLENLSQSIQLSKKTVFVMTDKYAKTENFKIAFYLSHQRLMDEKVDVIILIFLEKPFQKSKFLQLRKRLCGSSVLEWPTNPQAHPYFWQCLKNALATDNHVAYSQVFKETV

[8] = biological target: T4, Toll-like receptor 7 (Homo sapiens); experiment: Inhibition of TLR7-mediated upregulation of IRF7 expression in aldrithiol-2-treated HIV1 Ada-stimulated human PBMC at 100 uM after 20 hrs by flow cytometry
Outline: (§3)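 PBMC preincubated 1 h ± 100 μM chloroquine, stimulated 20 h with AT-2 HIV-1 Ada or MN (500 ng/ml p24); pDC gated Lin1− CD123+ HLA-DR+; surface CD86 (% cells), CD83 (% cells), or intracellular IRAK-4, IRF-7, IDO after Cytofix/Cytoperm with rabbit antibody plus PE anti-rabbit (MFI) by flow cytometry; microvesicle controls.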

[9] = biological target: T2, Toll-like receptor (TLR7/TLR9) (Homo sapiens); experiment: Inhibition of TLR7/TLR9-mediated activation of exogenous rIFNalpha2A-stimulated human CD8-positive T cells assessed as […] at 5 uM after 20 hrs by flow cytometry; format: cell-based; conditions: T-cell
Outline: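 Bead-enriched CD8+ T cells (indirect negative isolation) preincubated 1 h with 5 μM chloroquine, then given 1,000 U/ml rIFN-α2a for 20 h; CD38 MFI on CD3+ CD8+ cells by flow cytometry; anti-IFN-αR 64G12 (10 μg/ml, 30 min pretreatment) used as comparator; n = 3 experiments.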

[10] = biological target: T2, Toll-like receptor (TLR7/TLR9) (Homo sapiens); experiment: Inhibition of TLR7/TLR9-mediated activation of aldrithiol-2-treated HIV1 Ada-stimulated human PBMC assessed as CD38-MFI level in activated CD8-positive cells at 5 uM after 20 hrs by flow cytometry; format: cell-based
Outline: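 PBMC preincubated 1 h with 5 μM chloroquine, then stimulated with AT-2 HIV-1 Ada for 20 h; CD38 surface expression on gated CD3+ CD8+ T cells by flow cytometry, expressed as CD38 MFI.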

[11] = biological target: T1, Toll-like receptor 9 (Homo sapiens); experiment: Inhibition of TLR9-mediated indoleamine 2,3-dioxygenase activation in CpGA-stimulated human PBMC assessed as decrease in kynurenine to tryptophan level at 100 uM after 20 hrs by ELISA
[12] = biological target: T4, Toll-like receptor 7 (Homo sapiens); experiment: Inhibition of TLR7-mediated upregulation of IRF7 expression in aldrithiol-2-treated HIV1 MN-stimulated human PBMC at 100 uM after 20 hrs by flow cytometry; outline: as §3
[13] = biological target: T2, Toll-like receptor (TLR7/TLR9) (Homo sapiens); experiment: Inhibition of TLR7/TLR9-mediated upregulation of indoleamine 2,3-dioxygenase expression in aldrithiol-2-treated HIV1 Ada-stimulated human PBMC at 100 uM after 20 hrs by flow cytometry; outline: as §3
[14] = biological target: T4, Toll-like receptor 7 (Homo sapiens); experiment: Inhibition of TLR7-mediated IFN-alpha production in aldrithiol-2-treated HIV1 Ada-stimulated human PBMC at 100 uM after 20 hrs by ELISA
[15] = biological target: T4, Toll-like receptor 7 (Homo sapiens); experiment: Inhibition of TLR7-mediated upregulation of IRAK4 expression in aldrithiol-2-treated HIV1 MN-stimulated human PBMC at 100 uM after 20 hrs by flow cytometry; outline: as §3
[16] = biological target: T2, Toll-like receptor (TLR7/TLR9) (Homo sapiens); experiment: Inhibition of TLR7/TLR9-mediated maturation of aldrithiol-2-treated HIV1 Ada-stimulated human PBMC assessed as CD83 expressing cells at 100 uM after 20 hrs by flow cytometry; format: cell-based; design: scale not given: the % may be the effect or the level left; outline: as §3
[17] = biological target: T2, Toll-like receptor (TLR7/TLR9) (Homo sapiens); experiment: Inhibition of TLR7/TLR9-mediated indoleamine 2,3-dioxygenase activation in aldrithiol-2-treated HIV1 MN-stimulated human PBMC assessed as decrease in kynurenine to tryptophan level at 100 uM after 20 hrs by fluorometric assay; format: protein assay; outline: as §2
[18] = biological target: T2, Toll-like receptor (TLR7/TLR9) (Homo sapiens); experiment: Inhibition of TLR7/TLR9-mediated maturation of aldrithiol-2-treated HIV1 MN-stimulated human PBMC assessed as CD83 expressing cells at 100 uM after 20 hrs by flow cytometry; format: cell-based; design: scale not given: the % may be the effect or the level left; outline: as §3
[19] = biological target: T3, TLR7 and TLR8 (Homo sapiens); experiment: Inhibition of TLR7/TLR8-mediated indoleamine 2,3-dioxygenase activation in 3M-011-stimulated human PBMC assessed as decrease in kynurenine to tryptophan level at 100 uM after 20 hrs by ELISA; format: protein assay
[20] = biological target: T2, Toll-like receptor (TLR7/TLR9) (Homo sapiens); experiment: Inhibition of TLR7/TLR9-mediated activation of aldrithiol-2-treated HIV1 Ada-stimulated human PBMC assessed as CD86 expressing cells at 100 uM after 20 hrs by flow cytometry; format: cell-based; design: scale not given: the % may be the effect or the level left; outline: as §3
[21] = biological target: T2, Toll-like receptor (TLR7/TLR9) (Homo sapiens); experiment: Inhibition of TLR7/TLR9-mediated activation of aldrithiol-2-treated HIV1 MN-stimulated human PBMC assessed as CD86 expressing cells at 100 uM after 20 hrs by flow cytometry; format: cell-based; design: scale not given: the % may be the effect or the level left; outline: as §3
[22] = biological target: T2, Toll-like receptor (TLR7/TLR9) (Homo sapiens); experiment: Inhibition of TLR7/TLR9-mediated upregulation of indoleamine 2,3-dioxygenase expression in aldrithiol-2-treated HIV1 MN-stimulated human PBMC at 100 uM after 20 hrs by flow cytometry; outline: as §3
[23] = biological target: T1, Toll-like receptor 9 (Homo sapiens); experiment: Inhibition of TLR9-mediated IFN-alpha production in CpGA-stimulated human PBMC at 100 uM after 20 hrs by ELISA
[24] = biological target: T4, Toll-like receptor 7 (Homo sapiens); experiment: Inhibition of TLR7-mediated upregulation of IRAK4 expression in aldrithiol-2-treated HIV1 Ada-stimulated human PBMC at 100 uM after 20 hrs by flow cytometry; outline: as §3
[25] = biological target: T4, Toll-like receptor 7 (Homo sapiens); experiment: Inhibition of TLR7-mediated IFN-alpha production in aldrithiol-2-treated HIV1 Ada-stimulated human PBMC after 20 hrs by ELISA
[26] = biological target: T4, Toll-like receptor 7 (Homo sapiens); experiment: Inhibition of TLR7-mediated IFN-alpha production in aldrithiol-2-treated HIV1 MN-stimulated human PBMC after 20 hrs by ELISA

T3 sequence (Q9NR97 whole entry, looked up, one chain of several): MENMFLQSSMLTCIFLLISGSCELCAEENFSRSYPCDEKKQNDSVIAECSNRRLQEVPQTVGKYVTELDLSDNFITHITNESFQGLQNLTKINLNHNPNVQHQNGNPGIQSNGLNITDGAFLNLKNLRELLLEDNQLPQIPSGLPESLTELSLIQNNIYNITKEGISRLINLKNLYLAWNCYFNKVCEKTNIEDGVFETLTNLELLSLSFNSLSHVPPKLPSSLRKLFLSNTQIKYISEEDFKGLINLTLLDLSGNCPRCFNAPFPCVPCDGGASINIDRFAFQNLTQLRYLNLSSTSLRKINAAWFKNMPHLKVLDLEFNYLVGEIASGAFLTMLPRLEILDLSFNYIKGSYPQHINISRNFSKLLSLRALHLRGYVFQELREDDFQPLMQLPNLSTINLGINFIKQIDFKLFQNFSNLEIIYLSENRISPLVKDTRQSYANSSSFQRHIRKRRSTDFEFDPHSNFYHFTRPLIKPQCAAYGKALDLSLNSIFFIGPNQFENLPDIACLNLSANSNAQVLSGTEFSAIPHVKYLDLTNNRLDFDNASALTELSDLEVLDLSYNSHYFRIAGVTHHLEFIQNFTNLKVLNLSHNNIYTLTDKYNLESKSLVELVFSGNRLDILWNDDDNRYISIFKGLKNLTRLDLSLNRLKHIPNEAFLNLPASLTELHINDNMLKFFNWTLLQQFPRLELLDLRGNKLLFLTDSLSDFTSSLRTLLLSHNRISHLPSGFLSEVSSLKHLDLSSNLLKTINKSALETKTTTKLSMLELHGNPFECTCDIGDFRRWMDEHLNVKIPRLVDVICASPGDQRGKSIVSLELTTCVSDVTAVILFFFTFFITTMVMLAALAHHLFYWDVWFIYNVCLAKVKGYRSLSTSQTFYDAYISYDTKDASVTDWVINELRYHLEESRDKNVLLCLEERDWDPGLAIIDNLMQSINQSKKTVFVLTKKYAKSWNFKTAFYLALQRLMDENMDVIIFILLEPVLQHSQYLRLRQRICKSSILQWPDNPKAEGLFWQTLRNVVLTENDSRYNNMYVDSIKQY

SMILES: CCN(CC)CCCC(C)Nc1ccnc2cc(Cl)ccc12 (stereo unspecified)
- inhibition [1]: Active
- inhibition [2]: Active
- inhibition [3]: Active
- inhibition [4]: Active
- inhibition [5]: Active
- inhibition [6]: Active
- inhibition [7]: Active
- inhibition [8]: Active
- inhibition [9]: inactive
- inhibition [10]: 23.4%
- inhibition [11]: Active
- inhibition [12]: Active
- inhibition [13]: Active
- inhibition [14]: Active
- inhibition [15]: Active
- Activity [16]: 12.6%
- inhibition [17]: Active
- Activity [18]: 14.3%
- inhibition [19]: Active
- Activity [20]: 11.1%
- Activity [21]: 8.2%
- inhibition [22]: Active
- inhibition [23]: Active
- inhibition [24]: Active
- inhibition [25]: Dose-dependent effect
- inhibition [26]: Dose-dependent effect
